Molecules are shown by their SMILES.

The target of assay [1] is T1, Adenosine receptor A1 (Homo sapiens, UniProt P30542).
T1 sequence (P30542 whole entry): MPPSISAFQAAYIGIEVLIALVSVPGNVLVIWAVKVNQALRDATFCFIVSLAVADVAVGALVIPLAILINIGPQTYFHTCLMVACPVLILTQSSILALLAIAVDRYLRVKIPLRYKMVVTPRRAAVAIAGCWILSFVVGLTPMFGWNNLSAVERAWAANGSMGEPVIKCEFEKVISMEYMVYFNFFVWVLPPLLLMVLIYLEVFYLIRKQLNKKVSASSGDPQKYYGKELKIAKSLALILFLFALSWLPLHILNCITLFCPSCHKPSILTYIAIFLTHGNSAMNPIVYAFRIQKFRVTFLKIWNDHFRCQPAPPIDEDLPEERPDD
Put plainly: Displacement of [3H]DPCPX from human Adenosine A1 receptor expressed in CHO cells; range 724-889. It counts as cell-based. The method in brief:
(§1)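 Human recombinant A1 receptor in CHO cell membranes, resuspended in 50 mM Tris HCl pH 7.4. Displacement run 120 min at 25 °C with 1 nM [3H]DPCPX, 50 µg protein per assay, and at least six to eight test concentrations. Nonspecific binding defined with CHA. Bound and free separated on glass-fiber filters; filter radioactivity counted. n = 3-6.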

Assay [2] addresses T2, Adenosine receptor A2a (Homo sapiens, UniProt P29274). Put plainly: Displacement of [3H]SCH-58261 from human Adenosine A2A receptor expressed in HEK293 cells; range 511-648. It is filed as cell-based.
In assay [3] the target is T3, Adenosine receptor A2b (Homo sapiens, UniProt P29275).
T3 sequence (P29275 whole entry): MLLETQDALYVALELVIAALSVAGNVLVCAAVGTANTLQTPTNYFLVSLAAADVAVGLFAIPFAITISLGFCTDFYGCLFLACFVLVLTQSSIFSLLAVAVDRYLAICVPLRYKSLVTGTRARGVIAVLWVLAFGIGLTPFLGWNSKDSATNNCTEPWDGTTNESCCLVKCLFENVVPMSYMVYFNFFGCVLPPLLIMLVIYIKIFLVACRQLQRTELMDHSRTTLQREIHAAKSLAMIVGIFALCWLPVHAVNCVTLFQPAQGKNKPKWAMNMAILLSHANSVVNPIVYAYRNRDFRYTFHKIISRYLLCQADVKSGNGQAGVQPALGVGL
Put plainly: Displacement of [3H]DPCPX from human Adenosine A2B receptor expressed in HEK293 cells; range 37-63. It is filed as cell-based. The method in brief:
(§2)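 HEK-293 membranes expressing the human receptor were incubated 60 min at 25 °C. Six to eight test concentrations were used. Nonspecific binding was set with NECA. n = 3-6.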

For assay [4], the target named is Adenosine receptors; A2b & A3 (Homo sapiens) (UniProt P29275+P0DMS8). Put plainly: Selectivity ratio (h2B/hA3). It counts as protein assay.
Assay [5] concerns the target Adenosine receptors; A1 & A3 (Homo sapiens) (UniProt P30542+P0DMS8). Put plainly: Selectivity ratio (hA1/hA3). It is filed as protein assay.
Assay [6] deals with T4, Adenosine receptor A3 (Homo sapiens, UniProt P0DMS8).
T4 sequence (P0DMS8 whole entry): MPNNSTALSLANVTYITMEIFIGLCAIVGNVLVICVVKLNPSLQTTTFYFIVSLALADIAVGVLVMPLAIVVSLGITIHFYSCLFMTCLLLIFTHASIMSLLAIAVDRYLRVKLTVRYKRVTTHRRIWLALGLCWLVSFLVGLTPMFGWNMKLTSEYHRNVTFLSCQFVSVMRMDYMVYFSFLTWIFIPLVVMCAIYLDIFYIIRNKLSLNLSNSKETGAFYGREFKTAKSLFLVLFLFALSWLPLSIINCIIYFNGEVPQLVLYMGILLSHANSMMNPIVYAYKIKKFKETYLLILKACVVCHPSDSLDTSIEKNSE
The experiment in a line: biochemical.

Assay [7] has as its target T3, Adenosine receptor A2b. Put plainly: Displacement of [3H]DPCPX from human Adenosine A2B receptor expressed in HEK293 cells; range 115-161. It is filed as cell-based. The method in brief: as §2
Assay [8] has as its target T1, Adenosine receptor A1. Put plainly: Displacement of [3H]DPCPX from human Adenosine A1 receptor expressed in CHO cells; range 330-478. It counts as cell-based. An outline of the steps:
as §1

Assay [9] deals with T2, Adenosine receptor A2a. Put plainly: Displacement of [3H]SCH-58261 from human Adenosine A2A receptor expressed in HEK293 cells; range 24-48. It counts as cell-based.
Assay [10] deals with T4, Adenosine receptor A3. Put plainly: biochemical. The source holds these as a separate data set.
For assay [11], the target named is T3, Adenosine receptor A2b. The experiment in a line: Displacement of [3H]DPCPX from human Adenosine A2B receptor expressed in HEK293 cells; range 76-98. It counts as cell-based. An outline of the steps: as §2
The target of assay [12] is T1, Adenosine receptor A1. The experiment in a line: Displacement of [3H]-DPCPX from human Adenosine A1 receptor expressed in CHO cells; range 240-368. It is filed as cell-based.
In assay [13] the target is T4, Adenosine receptor A3. The experiment in a line: Displacement of [3H]MRE3008-F20 from human Adenosine A3 receptor expressed in HEK cells; range 0.37-0.50. It is filed as cell-based, HEK293.
In assay [14] the target is T2, Adenosine receptor A2a. Put plainly: Displacement of [3H]SCH-58261 from human Adenosine A2A receptor expressed in HEK293 cells; range 91-137. It is filed as cell-based.
Assay [15] addresses T3, Adenosine receptor A2b. The experiment in a line: Displacement of [3H]DPCPX from human Adenosine A2B receptor expressed in HEK293 cells; range 178-310. It is filed as cell-based. The method in brief: as §2
The target in assay [16] is T1, Adenosine receptor A1. The experiment in a line: Displacement of [3H]DPCPX from human Adenosine A1 receptor expressed in CHO cells; range 346-586. It is filed as cell-based. The method in brief:
as §1

Assay [17] addresses T2, Adenosine receptor A2a. The experiment in a line: Displacement of [3H]SCH-58261 from human Adenosine A2A receptor expressed in HEK293 cells; range 51-55. It is filed as cell-based.
Assay [18] has as its target T4, Adenosine receptor A3. Put plainly: biochemical. The source holds these as a separate data set.
Assay [19] has as its target T1, Adenosine receptor A1. The experiment in a line: Displacement of [3H]DPCPX from human Adenosine A1 receptor expressed in CHO cells; range 324-475. It counts as cell-based.
The target in assay [20] is T3, Adenosine receptor A2b. The experiment in a line: Displacement of [3H]-DPCPX from human Adenosine A2B receptor expressed in HEK293 cells; range 91-148. It counts as cell-based. An outline of the steps: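 Competition binding on membranes of HEK-293 cells carrying recombinant human A2B receptor. Incubation 60 min at 25 °C in 50 mM Tris HCl pH 7.4 with 10 mM MgCl2, 1 mM EDTA, 0.1 mM benzamidine and 2 IU/mL adenosine deaminase. Radioligand 40 nM [3H]DPCPX, at least six to eight test concentrations. NECA defined nonspecific binding. Bound ligand separated on glass-fibre filters and counted; n = 3-6.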

Assay [21] has as its target T4, Adenosine receptor A3. The experiment in a line: Displacement of [3H]MRE3008-F20 from human Adenosine A3 receptor expressed in HEK cells; range 3.05-3.78. It counts as cell-based, HEK293.
For assay [22], the target named is T4, Adenosine receptor A3. The experiment in a line: Inhibition of IB-MECA agonist-mediated cAMP production in CHO cell membranes expressing human Adenosine A3 receptor; range 15-44. It counts as functional, cell-based. An outline of the steps:
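Human A3-CHO membranes (in 50 mM Tris HCl, 10 mM MgCl2, 1 mM EDTA, pH 7.4) were preincubated for 10 min at 37 °C with 5 µM GTP, 0.5 mM Ro 20-1724 and 2.0 IU/mL adenosine deaminase. IB-MECA (100 nM) or antagonist was then added with 1 mM ATP and forskolin for 10 min. The reaction was stopped by 2 min boiling. cAMP was measured by [3H]cAMP competitive protein binding using beef adrenal binding protein, 150 min at 4 °C.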

Assay [23] deals with T2, Adenosine receptor A2a. The experiment in a line: Displacement of [3H]SCH-58261 from human Adenosine A2A receptor expressed in HEK293 cells; range 114-179. It is filed as cell-based.

T2 sequence (P29274 whole entry): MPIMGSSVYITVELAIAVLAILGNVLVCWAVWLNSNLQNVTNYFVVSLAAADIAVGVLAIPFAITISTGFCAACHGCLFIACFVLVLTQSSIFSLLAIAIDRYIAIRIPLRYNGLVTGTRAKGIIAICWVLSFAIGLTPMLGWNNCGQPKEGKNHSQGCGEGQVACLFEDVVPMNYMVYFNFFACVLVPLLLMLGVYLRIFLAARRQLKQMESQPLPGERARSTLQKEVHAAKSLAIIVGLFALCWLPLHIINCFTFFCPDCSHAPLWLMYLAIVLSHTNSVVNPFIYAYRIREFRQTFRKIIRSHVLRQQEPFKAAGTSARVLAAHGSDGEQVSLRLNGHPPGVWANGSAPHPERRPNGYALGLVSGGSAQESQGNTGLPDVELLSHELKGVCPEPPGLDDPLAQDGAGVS

`CCn1cc2c(nc(NC(=O)Nc3ccc4c(c3)OCO4)n3nc(-c4ccco4)nc23)n1`: the Ki in assay [1] is 802 nM; in assay [2] it was 576 nM; in assay [3], 48 nM; in assay [6] it was 0.27 nM. Besides, the Ratio was found to be 178 in assay [4] and 2970 in [5].
As to `CCCn1cc2c(nc(NC(=O)Nc3ccc(C(F)(F)F)cc3)n3nc(-c4ccco4)nc23)n1`, the Ki stood at 136 nM in assay [7], 400 nM in assay [8], 34 nM in assay [9] and 0.51 nM in [10]. Moreover, the Ratio in [4] came to 267; in [5], 784.
On to `CCCCn1cc2c(nc(NC(=O)Nc3ccc(Cl)cc3)n3nc(-c4ccco4)nc23)n1`, for which the Ki in assay [11] worked out at 87 nM; in assay [12] it was 300 nM; in assay [13], 0.43 nM; in assay [14] it was 111 nM. In addition, the Ratio in assay [4] came to 202; in assay [5], 698.
With `CCn1cc2c(nc(NC(=O)Nc3ccc(C(F)(F)F)cc3)n3nc(-c4ccco4)nc23)n1`, the Ki in [15] is 235 nM; in [16] it was 450 nM; in assay [17] it was 53 nM; in [18], 0.97 nM. Also, the Ratio in assay [4] turned out to be 242; in [5], 464.
In the case of `Cn1cc2c(nc(NC(=O)Nc3ccc(Cl)c(Cl)c3)n3nc(-c4ccco4)nc23)n1`, the Ki in assay [19] was found to be 392 nM; in assay [20], 116 nM; in assay [21], 3.4 nM; in assay [23] it was 143 nM. In addition, the IC50 in assay [22] is 26 nM. Moreover, the Ratio in assay [4] came out at 34; in assay [5], 115.
